Assay outcomes deposited in PubChem BioAssay by Broad Institute.
The entries come from a sample that favours hits as a whole.
INS-1E ATP HTS: protection of INS-1E cells from cytokine death, primary screen, ATP luminescence, single point. INS-1E cytokine-induced death, 48 h; normalised: neutral wells 0, positive control 100. protection from cytokine-induced ATP loss, % at 10 µM. actives 0.1% (n = 20,000);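 active means mean replicate protection from cytokine-induced ATP loss at least 50% and at least 75% of replicates each reaching 50%; inconclusive means meets only one of the two criteria, mean or replicate share; inactive means fails both the mean and replicate share criteria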
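Test system: INS-1E rat cells | Quantity: 8000 cells per well | Medium: Phenol-red-free RPMI with 5% fetal bovine serum | Reagent: Cytokine cocktail of IFN-γ, TNF-α and IL-1β | Doses: One compound concentration, pin transfer | Timing: 48 h co-treatment, 10 min post-lysis read | Technique: Luminescent ATP assay (CellTiter-Glo)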
YB-1 expression: inhibitors of YB-1 gene expression, primary screen, cell-based, fluorescence; AID 434959, 2010; U2OS, qRT-PCR YB-1 vs CDIP delta delta Cp, 16 h; active compounds read high; zero = DMSO, each unit about twofold; delta delta Cp (YB-1 minus CDIP) (no concentration beside the values); actives 0.37% (n = 30,000);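 active means delta delta Cp rounded down to an integer at or above 3, about 3 SD of DMSO wells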;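 further: higher means less YB-1 transcript or more CDIP transcript relative to DMSO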
T cruzi intra: inhibitors of intracellular Trypanosoma cruzi, primary screen, cell-based, plate reader, single point, set 2. AID 651903, 2012. actives 4.9% (n = 22,000). activity score (inhibition), % at 5.01 µM. intracellular Trypanosoma cruzi in host cells; in the data active means activity score above about 55%; inconclusive means no clear call, values can overlap the other calls;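 further: parasites and compound incubated about four days before reading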
Numbers stand for hits; - = inactive; ? = inconclusive; . = not tested or not shown.

SMILES	INS-1E ATP HTS	YB-1 expression	T cruzi intra
COc1ccc(CN(C)C[C@H]2Oc3ccc(NS(=O)(=O)c4ccc(OC)cc4)cc3CC(=O)N([C@H](C)CO)C[C@H]2C)cc1	-	-	64
C[C@H]1CN([C@@H](C)CO)C(=O)c2cc(NC(=O)C3CC3)ccc2O[C@H]1CN(C)CC1CC1	-	13.1	-
COc1ccc(S(=O)(=O)Nc2ccc3c(c2)CC(=O)N([C@H](C)CO)C[C@@H](C)[C@@H](CN(C)Cc2ccc(C(F)(F)F)cc2)O3)cc1	-	-	65
C[C@@H]1CN([C@@H](C)CO)C(=O)CCCn2cc(nn2)CO[C@H]1CN(C)Cc1ccc(Oc2ccccc2)cc1	-	-	67.5
C[C@H](CO)N1C[C@H](C)[C@H](CN(C)S(=O)(=O)c2cccs2)Oc2c(NC(=O)c3cnccn3)cccc2C1=O	-	-	69
COc1ccc(S(=O)(=O)Nc2ccc3c(c2)CC(=O)N([C@@H](C)CO)C[C@H](C)[C@H](CN(C)Cc2ccc(C(F)(F)F)cc2)O3)cc1	-	-	-
C[C@@H]1CN([C@@H](C)CO)C(=O)c2cccc(NC(=O)Nc3ccccc3)c2O[C@H]1CN(C)Cc1ccc(C(=O)Nc2ccccc2N)cc1	-	-	-
C[C@H]1CN([C@@H](C)CO)C(=O)Cc2cc(NC(=O)CCN3CCOCC3)ccc2O[C@H]1CN(C)Cc1ccc(Oc2ccccc2)cc1	-	-	-
C[C@@H]1CN([C@@H](C)CO)C(=O)Cc2cc(NC(=O)Cc3ccccc3)ccc2O[C@@H]1CN(C)Cc1ccc(Cl)c(Cl)c1	-	-	66
C[C@H](CO)N1C[C@H](C)[C@@H](CN(C)Cc2ccc(-c3ccccc3)cc2)OCc2cnnn2CCCC1=O	.	-	65.4
C[C@@H]1CN([C@H](C)CO)C(=O)c2cc(NS(=O)(=O)c3cccs3)ccc2O[C@H]1CN(C)C(=O)Nc1cccc2ccccc12	-	-	-
Cc1ccc(S(=O)(=O)Nc2cccc3c2O[C@H](CN(C)S(=O)(=O)c2ccc(Cl)cc2)[C@H](C)CN([C@@H](C)CO)C3=O)cc1	-	-	-
Cc1noc(C)c1S(=O)(=O)Nc1ccc2c(c1)CC(=O)N([C@@H](C)CO)C[C@H](C)[C@@H](CN(C)Cc1ccc(Cl)c(Cl)c1)O2	-	-	-
C[C@@H]1CN([C@H](C)CO)C(=O)c2cccc(NC(=O)c3ccc(-c4nccs4)cc3)c2O[C@H]1CN(C)S(=O)(=O)c1ccc(Cl)cc1	-	-	-
C[C@H]1CN([C@@H](C)CO)C(=O)Cc2cc(NC(=O)Cc3ccccc3)ccc2O[C@@H]1CN(C)Cc1ccc2c(c1)OCO2	-	-	57
Cc1ccccc1CN(C)C[C@@H]1OCc2cnnn2CCCC(=O)N([C@H](C)CO)C[C@@H]1C	.	-	-
C[C@@H]1CN([C@H](C)CO)C(=O)Cc2cc(NC(=O)Nc3ccccc3)ccc2O[C@@H]1CN(C)C(=O)NC1CCCCC1	-	-	-
C[C@@H]1CN([C@H](C)CO)C(=O)Cc2cc(NC(=O)Nc3ccccc3)ccc2O[C@@H]1CN(C)Cc1ccc(Cl)c(Cl)c1	-	-	-
CC(/C=C/C1(O)C(C)CC(O)CC1(C)C)OC1OC(CO)C(O)C(O)C1O (stereo not given)	.	-	.
C[C@H]1CN([C@@H](C)CO)C(=O)c2cccc(N(C)C)c2O[C@@H]1CN(C)Cc1ccccc1	-	-	-
C[C@H]1CN([C@@H](C)CO)C(=O)c2cccc(NC(=O)C3CCCCC3)c2O[C@@H]1CN(C)Cc1ccc(Oc2ccccc2)cc1	-	-	67.3
Cc1noc(C)c1NC(=O)Nc1ccc2c(c1)C(=O)N([C@H](C)CO)C[C@@H](C)[C@H](CN(C)Cc1ccc(Oc3ccccc3)cc1)O2	-	-	-
C[C@H]1CN([C@@H](C)CO)C(=O)c2cccc(NS(=O)(=O)c3ccccc3)c2O[C@@H]1CN(C)Cc1ccc(Oc2ccccc2)cc1	-	-	-
C[C@@H]1CN([C@H](C)CO)C(=O)c2cccc(NC(=O)Nc3ccc4c(c3)OCO4)c2O[C@@H]1CN(C)Cc1ccc(Cl)c(Cl)c1	-	-	-
COc1cc(C(=O)OC[C@@]2(O)CO[C@H](OC3C(CO)OC(OC(C)/C=C/C4(O)C(C)CC(O)CC4(C)C)C(O)C3O)[C@@H]2O)cc(OC)c1O (stereo not given in full)	.	3.52	.
SMILES	INS-1E ATP HTS	YB-1 expression	T cruzi intra
COc1ccc(NC(=O)Nc2cccc3c2O[C@H](CN(C)Cc2ccc(Cl)c(Cl)c2)[C@H](C)CN([C@H](C)CO)C3=O)cc1	-	-	-
COc1ccc(S(=O)(=O)Nc2ccc3c(c2)CC(=O)N([C@@H](C)CO)C[C@@H](C)[C@@H](CN(C)Cc2ccc4c(c2)OCO4)O3)cc1	-	-	-
C[C@@H]1CN([C@@H](C)CO)C(=O)c2cc(NC(=O)Nc3ccc(C(F)(F)F)cc3)ccc2O[C@H]1CN(C)C(=O)Nc1ccc(C(F)(F)F)cc1	-	-	74.4
CNC[C@H]1Oc2c(NC(=O)Nc3ccc4c(c3)OCO4)cccc2C(=O)N([C@H](C)CO)C[C@@H]1C	-	-	-
C[C@H](CO)N1C[C@H](C)[C@H](CN(C)S(=O)(=O)c2ccccc2)Oc2c(NC(=O)c3cnccn3)cccc2C1=O	-	-	-
COc1ccc(S(=O)(=O)N(C)C[C@H]2Oc3ccc(NC(=O)Cc4cn(C)c5ccccc45)cc3C(=O)N([C@@H](C)CO)C[C@H]2C)cc1	.	-	-
C[C@@H]1CN([C@@H](C)CO)C(=O)c2cc(NC(=O)CCN3CCOCC3)ccc2O[C@H]1CN(C)S(=O)(=O)c1ccc(F)cc1	-	-	-
O=C(N/N=C/c1ccc(O)cc1O)c1ccccn1	-	-	-
CC(C)NC(=O)Nc1ccc2c(c1)C(=O)N([C@@H](C)CO)C[C@H](C)[C@H](CN(C)C(=O)Nc1ccc(F)cc1)O2	-	-	-
C[C@@H]1CN([C@@H](C)CO)C(=O)CCCn2nncc2CO[C@H]1CN(C)S(=O)(=O)c1ccc(-c2ccccc2)cc1	-	-	-
COc1ccc(CN(C)C[C@H]2Oc3ccc(NC(=O)C4CCCCC4)cc3CC(=O)N([C@@H](C)CO)C[C@@H]2C)cc1	-	-	64
C[C@H](CO)N1C[C@H](C)[C@H](CN(C)Cc2ccc(Cl)c(Cl)c2)Oc2c(NC(=O)Nc3ccc4c(c3)OCO4)cccc2C1=O	-	-	82
C[C@H]1CN([C@@H](C)CO)C(=O)Cc2cc(NC(=O)Nc3ccc4c(c3)OCO4)ccc2O[C@@H]1CN(C)S(=O)(=O)c1cccs1	-	-	-
C[C@H]1CN([C@@H](C)CO)C(=O)CCCn2nncc2CO[C@@H]1CN(C)Cc1ccc(C(F)(F)F)cc1	.	-	-
C[C@H]1CN([C@@H](C)CO)C(=O)CCCn2nncc2CO[C@@H]1CN(C)S(=O)(=O)c1ccc(-c2ccccc2)cc1	.	-	83.7
CCC(C)C1NC(=O)C(CCC(=O)O)N(C)C(=O)C(C(C)C)N(C)C(=O)CNC(=O)C2CCCN2C(=O)C(Cc2ccccc2)NC(=O)C(C(C)CC)OC(=O)C(CCC(=O)O)N(C)C(=O)C(C(C)C)NC(=O)C2CCCCN2C1=O (stereo not given)	.	-	.
Cc1noc(C)c1S(=O)(=O)Nc1ccc2c(c1)C(=O)N([C@@H](C)CO)C[C@H](C)[C@@H](CN(C)Cc1ccc(Cl)c(Cl)c1)O2	-	-	66.2
C[C@@H]1CN([C@@H](C)CO)C(=O)c2cccc(NS(=O)(=O)c3cn(C)cn3)c2O[C@@H]1CN(C)C(=O)Nc1cccc2ccccc12	-	-	-
C[C@H]1CN([C@@H](C)CO)C(=O)Cc2cc(NC(=O)c3ccncc3)ccc2O[C@@H]1CN(C)C	-	-	-
C[C@H](CO)N1C[C@H](C)[C@H](CN(C)Cc2ccc(Oc3ccccc3)cc2)Oc2c(NS(=O)(=O)c3ccccc3)cccc2C1=O	-	-	-
Cc1noc(C)c1NC(=O)Nc1cccc2c1O[C@@H](CN(C)S(C)(=O)=O)[C@H](C)CN([C@H](C)CO)C2=O	-	-	-
